{
  "source": "ChEMBL document CHEMBL1126902",
  "about": "“Synthesis, chemical reactivity, and antitumor evaluation of congeners of carmethizole hydrochloride, an experimental \"acylated vinylogous carbinolamine\" tumor inhibitor” (J Med Chem, 1993)",
  "key": {"[1]": {"assay": "Percent increase in life span of dying mice tested in vivo at 49.5 mg/kg against ip implanted LOX amelanotic melanoma in mice (60-day survivors)", "format": "functional", "conditions": "Mus musculus, 1440 h, route intraperitoneal", "in_short": "(§1)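 Female CD2F1 mice implanted ip with ascitic fluid carrying ca. 1.7×10^6 LOX amelanotic melanoma cells. Drug given ip on days 1, 5 and 9, starting 24 h after implant, dosed by exact body weight; solutions or suspensions made fresh daily. %ILS is from the median day of death of dying mice versus controls, excluding 60-day survivors.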"}, "[2]": {"assay": "Percent increase in life span of dying mice tested in vivo at 99 mg/kg against ip implanted LOX amelanotic melanoma in mice (60-day survivors)", "format": "functional", "conditions": "Mus musculus, 1440 h, route intraperitoneal", "in_short": "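Nude CD2F1 female mice were implanted ip with ascitic fluid containing ca. 1.7×10^6 LOX amelanotic melanoma cells. Drug was given ip on days 1, 5 and 9, starting 24 h after implantation, and dosed by exact body weight. Solutions or suspensions were made fresh daily in saline plus Tween 80. %ILS was calculated from the median day of death of dying mice versus controls, excluding 60-day survivors.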"}, "[3]": {"assay": "Change in tumor cell population in ip implanted LOX amelanotic melanoma in mice after administration of compound at 49.5 mg/kg", "format": "functional, Mus musculus", "conditions": "route intraperitoneal", "in_short": "(§2)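 Female CD2F1 mice were implanted ip with ascitic fluid holding ca. 1.7×10^6 LOX cells. Dosing was ip on days 1, 5 and 9, starting 24 h after implantation, by exact body weight, as a solution or suspension in saline plus Tween 80, freshly prepared daily. KE is the net log change in viable tumor cells from start to end of treatment. Bracketed KE assumes Poisson survival, with 60-day survivors tumor-free.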"}, "[4]": {"assay": "Change in tumor cell population in ip implanted LOX amelanotic melanoma in mice after administration of compound at 99 mg/kg", "format": "functional, Mus musculus", "conditions": "route intraperitoneal", "in_short": "as §2"}, "[5]": {"assay": "Change in tumor cell population in ip implanted LOX amelanotic melanoma in mice after administration of compound at 198 mg/kg", "format": "functional, Mus musculus", "conditions": "route intraperitoneal", "in_short": "as §2"}, "[6]": {"assay": "Change in tumor cell population in ip implanted LOX amelanotic melanoma in mice after administration of compound at 24.75 mg/kg", "format": "functional, Mus musculus", "conditions": "route intraperitoneal", "in_short": "as §2"}, "[7]": {"assay": "Percent increase in life span of dying mice tested in vivo at 24.75 mg/kg against ip implanted LOX amelanotic melanoma in mice (60-day survivors)", "format": "functional", "conditions": "Mus musculus, 1440 h, route intraperitoneal", "in_short": "as §1"}, "[8]": {"assay": "Percent increase in life span of dying mice tested in vivo at 198 mg/kg against ip implanted LOX amelanotic melanoma in mice (60-day survivors)", "format": "functional", "conditions": "Mus musculus, 1440 h, route intraperitoneal", "in_short": "as §1"}, "P388 [9]": {"system": "P388", "assay": "Change in tumor cell population in ip implanted P388 Leukemia in mice after administration of compound at 24.8 mg/kg", "format": "functional, Mus musculus", "conditions": "route intraperitoneal", "in_short": "(§3)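 Female Portage-CD2F1 mice were inoculated ip with ascitic fluid holding ca. 5.2×10^6 P388 cells. Dosing was ip on days 1-5, starting 24 h after inoculation, by average body weight, as a solution or suspension in saline plus Tween 80. KE is the net log change in viable tumor cell population from start to end of the treatment period.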"}, "P388 [10]": {"system": "P388", "assay": "Change in tumor cell population in ip implanted P388 Leukemia in mice after administration of compound at 49.5 mg/kg", "format": "functional, Mus musculus", "conditions": "route intraperitoneal", "in_short": "(§4)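 P388 leukemia: ascitic fluid with ca. 5.2×10^6 cells inoculated ip into Portage-CD₂F₁ female mice. Drug given ip on days 1-5, starting 24 h after inoculation, dosed by average body weight. Vehicle was saline plus Tween 80, as a solution or suspension. KE = net log change in viable tumor cells from start to end of treatment.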"}, "P388 [11]": {"system": "P388", "assay": "Change in tumor cell population in ip implanted P388 Leukemia in mice after administration of compound at 99 mg/kg", "format": "functional, Mus musculus", "conditions": "route intraperitoneal", "in_short": "as §4"}, "P388 [12]": {"system": "P388", "assay": "Percent increase in life span of dying mice tested in vivo at 24.8 mg/kg against ip implanted P388 Leukemia in mice", "format": "functional", "conditions": "Mus musculus, route intraperitoneal", "in_short": "(§5)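 Portage-CD2F1 female mice inoculated ip with ascitic fluid carrying ca. 5.2×10^6 P388 leukemia cells. Drug given ip daily on days 1-5, starting 24 h after inoculation, dosed by average body weight. %ILS is from the median day of death of dying mice versus controls.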"}, "P388 [13]": {"system": "P388", "assay": "Percent increase in life span of dying mice tested in vivo at 49.5 mg/kg against ip implanted P388 Leukemia in mice", "format": "functional", "conditions": "Mus musculus, route intraperitoneal", "in_short": "as §5"}, "P388 [14]": {"system": "P388", "assay": "Percent increase in life span of dying mice tested in vivo at 99 mg/kg against ip implanted P388 Leukemia in mice", "format": "functional", "conditions": "Mus musculus, route intraperitoneal", "in_short": "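Portage-CD2F1 female mice were inoculated ip with ascitic fluid containing ca. 5.2×10^6 P388 leukemia cells. Drug was given ip daily on days 1-5, starting 24 h after inoculation, and dosed by average body weight. %ILS was calculated from the median day of death of dying mice versus controls.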"}, "P388 [15]": {"system": "P388", "assay": "Change in tumor cell population in ip implanted P388 Leukemia in mice after administration of compound at 12.4 mg/kg", "format": "functional, Mus musculus", "conditions": "route intraperitoneal", "in_short": "as §3"}, "P388 [16]": {"system": "P388", "assay": "Percent increase in life span of dying mice tested in vivo at 12.4 mg/kg against ip implanted P388 Leukemia in mice", "format": "functional", "conditions": "Mus musculus, route intraperitoneal", "in_short": "as §5"}, "[17]": {"assay": "Percent increase in life span of dying mice tested in vivo at 53 mg/kg against ip implanted LOX amelanotic melanoma in mice (60-day survivors)", "format": "functional", "conditions": "Mus musculus, 1440 h, route intraperitoneal", "in_short": "as §1"}, "[18]": {"assay": "Change in tumor cell population in ip implanted LOX amelanotic melanoma in mice after administration of compound at 106 mg/kg", "format": "functional, Mus musculus", "conditions": "route intraperitoneal", "in_short": "as §2"}, "[19]": {"assay": "Change in tumor cell population in ip implanted LOX amelanotic melanoma in mice after administration of compound at 53 mg/kg", "format": "functional, Mus musculus", "conditions": "route intraperitoneal", "in_short": "as §2"}, "[20]": {"assay": "Change in tumor cell population in ip implanted LOX amelanotic melanoma in mice after administration of compound at 212 mg/kg", "format": "functional, Mus musculus", "conditions": "route intraperitoneal", "in_short": "as §2"}, "[21]": {"assay": "Percent increase in life span of dying mice tested in vivo at 106 mg/kg against ip implanted LOX amelanotic melanoma in mice (60-day survivors)", "format": "functional", "conditions": "Mus musculus, 1440 h, route intraperitoneal", "in_short": "as §1"}, "[22]": {"assay": "Change in tumor cell population in ip implanted LOX amelanotic melanoma in mice after administration of compound at 26.5 mg/kg", "format": "functional, Mus musculus", "conditions": "route intraperitoneal", "in_short": "as §2"}, "[23]": {"assay": "Percent increase in life span of dying mice tested in vivo at 26.5 mg/kg against ip implanted LOX amelanotic melanoma in mice (60-day survivors)", "format": "functional", "conditions": "Mus musculus, 1440 h, route intraperitoneal", "in_short": "as §1"}, "[24]": {"assay": "Percent increase in life span of dying mice tested in vivo at 212 mg/kg against ip implanted LOX amelanotic melanoma in mice (60-day survivors)", "format": "functional", "conditions": "Mus musculus, 1440 h, route intraperitoneal", "in_short": "as §1"}},
  "data": [
    {"smiles": "CCC[S+]([O-])c1nc(COC(=O)NC)c(COC(=O)NC)n1C", "note": "(centres undefined)", "values": [
      {"measurement": "ILS at 49.5 mg/kg", "setting": "[1]", "value": 15, "unit": "%"},
      {"measurement": "ILS at 99 mg/kg", "setting": "[2]", "value": 1, "unit": "%"},
      {"measurement": "KE", "setting": "[3]", "value": 1},
      {"measurement": "KE", "setting": "[4]", "value": 1.6},
      {"measurement": "KE", "setting": "[5]", "value": 0.8},
      {"measurement": "KE", "setting": "[6]", "value": 1.7},
      {"measurement": "ILS at 24.75 mg/kg", "setting": "[7]", "value": -2, "unit": "%"},
      {"measurement": "ILS at 198 mg/kg", "setting": "[8]", "value": 21, "unit": "%"},
      {"measurement": "KE", "setting": "P388 [9]", "value": 1},
      {"measurement": "KE", "setting": "P388 [10]", "value": 0.9},
      {"measurement": "KE", "setting": "P388 [11]", "value": 0.9},
      {"measurement": "ILS at 24.8 mg/kg", "setting": "P388 [12]", "value": 25, "unit": "%"},
      {"measurement": "ILS at 49.5 mg/kg", "setting": "P388 [13]", "value": 27, "unit": "%"},
      {"measurement": "ILS at 99 mg/kg", "setting": "P388 [14]", "value": 27, "unit": "%"},
      {"measurement": "KE", "setting": "P388 [15]", "value": 1.4},
      {"measurement": "ILS at 12.4 mg/kg", "setting": "P388 [16]", "value": 10, "unit": "%"}
    ]},
    {"smiles": "CNC(=O)OCc1nc(SC2CCCCO2)n(C)c1COC(=O)NC", "note": "(centres undefined)", "values": [
      {"measurement": "ILS at 53 mg/kg", "setting": "[17]", "value": 15, "unit": "%"},
      {"measurement": "KE", "setting": "[18]", "value": 1},
      {"measurement": "KE", "setting": "[19]", "value": 1},
      {"measurement": "KE", "setting": "[20]", "value": 1.3},
      {"measurement": "ILS at 106 mg/kg", "setting": "[21]", "value": 15, "unit": "%"},
      {"measurement": "KE", "setting": "[22]", "value": 1.2},
      {"measurement": "ILS at 26.5 mg/kg", "setting": "[23]", "value": 11, "unit": "%"},
      {"measurement": "ILS at 212 mg/kg", "setting": "[24]", "value": 8, "unit": "%"}
    ]}
  ]
}
